The values below come from ChEMBL document CHEMBL1143259, “Synthesis and antiplasmodial activity of new 4-aryl-2-trichloromethylquinazolines” (Bioorg Med Chem Lett, 2008).

Usually IC50 stands for the concentration at which inhibition is half-maximal.

Data set [1] deals with Plasmodium falciparum. The data set is described as follows: Antiplasmodial activity against chloroquinone-resistant Plasmodium falciparum W2. It is filed as functional, organism-based.
In data set [2] the test system is Plasmodium falciparum. The data set is described as follows: Antiplasmodial activity against chloroquinone-sensitive Plasmodium falciparum 3D7. It is filed as functional, organism-based.
Another data set relates to HepG2. Briefly: Cytotoxicity against human HepG2 cells by MTT assay. It is filed as cell-based. The essentials: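 HepG2 cells were seeded at 5 × 10³ cells/well in RPMI and pre-incubated for 24 h. Compound was added at various concentrations and incubated for 72 h. MTT (5 mg/mL in PBS) was then added in serum-free medium for 2 h at 37 °C in 6% CO₂. Formazan was dissolved in DMSO and A570 read against a 630 nm reference. Viability was expressed as % of untreated control, and the 50% cytotoxic concentration taken from the dose–response curve. Values are the mean of three independent experiments.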
(In general: Formazan colour is commonly taken as a measure of viable cells.)

Data set [3] can be described thus: Selectivity index, ratio of IC50 for human THP1 cells to IC50 for Plasmodium falciparum W2. The format is functional, THP-1. The essentials:
(§1)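 SI = human-cell IC50 divided by P. falciparum W2 IC50. Each IC50 is the mean of three independent experiments.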

Data set [4] can be described thus: Selectivity index, ratio of IC50 for human HepG2 cells to IC50 for Plasmodium falciparum W2. It is filed as functional. The essentials: as §1
Data set [5] can be described thus: (§2) Cytotoxicity against human THP1 cells by MTT assay. The format is cell-based, THP-1. The following applies: human, THP-1 cells; read-out: LC50 (the source's name). The essentials:
(§3)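 Cells seeded at 5 × 10³/well in RPMI and pre-incubated 24 h, then exposed to a range of compound concentrations for 72 h. MTT was added in serum-free medium for 2 h at 37 °C, and the formazan was dissolved in DMSO. Absorbance was read at 570 nm against a 630 nm reference. Viability was taken as % of untreated control, and IC50 came from the dose–response curve (mean of three independent experiments).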

The next data set relates to THP-1. The data set is described as §2. The format is cell-based. The following applies: Homo sapiens, THP-1. The essentials: as §3

The structures appear in SMILES notation.

As for `ClC(Cl)(Cl)c1nc(-c2ccco2)c2ccccc2n1`, the IC50 is 20.2 µM in the data set on Plasmodium falciparum [1], 30 µM with Plasmodium falciparum [2], above 125 µM in the data set with HepG2 and 61.6 µM in the data set on THP-1. Also, the entries for the “Ratio IC50” value in data set [3] and in data set [4] were 3.1 and above 6.2, respectively. For the same compound, the CC50 in data set [5] was above 500 µM.
In the case of `FC(F)(F)c1cccc(-c2nc(C(Cl)(Cl)Cl)nc3ccccc23)c1`, the IC50 with Plasmodium falciparum [1] was 40.4 µM; with Plasmodium falciparum [2] it was 36.6 µM; with HepG2 it was above 125 µM; in the data set with THP-1, 78.6 µM. The “Ratio IC50” value in data set [3] is 1.9; in data set [4] it was above 3.1. Further, the CC50 in data set [5] was above 500 µM.
Consider `COc1cc(-c2nc(C(Cl)(Cl)Cl)nc3ccccc23)cc(OC)c1OC`, for which the IC50 with Plasmodium falciparum [1] was 28.9 µM; with Plasmodium falciparum [2] it was 23.3 µM; in the data set on HepG2, above 125 µM; in the data set on THP-1, above 250 µM. The “Ratio IC50” value in data set [3] was above 8.7; in data set [4], above 4.3. In addition, the CC50 in data set [5] is above 250 µM.
Take `C/N=C(\NC)c1nc(-c2ccccc2)c2ccccc2n1.Cl`: the IC50 in the data set on Plasmodium falciparum [1] was above 100 µM; in the data set on Plasmodium falciparum [2], above 100 µM; in the data set on HepG2, above 125 µM; in the data set with THP-1 it was above 500 µM. For the same compound, the “Ratio IC50” value in data set [3] was 5; in data set [4], below 1.25. In data set [5], the CC50 is above 500 µM.
Consider `Fc1ccc(-c2nc(C(Cl)(Cl)Cl)nc3ccccc23)cc1`, for which the IC50 in the data set on Plasmodium falciparum [1] is 2.5 µM; in the data set with Plasmodium falciparum [2], 3 µM; in the data set on HepG2, above 125 µM; with THP-1, 125 µM. The results for the “Ratio IC50” value in data set [3] and in data set [4] were 50 and above 50, respectively. Besides, the CC50 in data set [5] was 500 µM.
In the case of `C[C@H]1c2cccc(O)c2C(=O)C2=C(O)[C@]3(O)C(=O)C(C(N)=O)=C(O)[C@@H](N(C)C)[C@@H]3[C@@H](O)[C@@H]21` [DOXYCYCLINE], it took 9 µM to reach half-maximal inhibition in the data set on Plasmodium falciparum [1] (IC50).
In the case of `COc1cccc2c1C(=O)c1c(O)c3c(c(O)c1C2=O)C[C@@](O)(C(=O)CO)C[C@@H]3O[C@H]1C[C@H](N)[C@H](O)[C@H](C)O1` [DOXORUBICIN], the values for the IC50 in the data set on HepG2 and in the data set with THP-1 were 0.2 µM and 0.05 µM, respectively. Moreover, the CC50 in data set [5] is 2.5 µM.
For `COc1ccc(-c2nc(C(Cl)(Cl)Cl)nc3ccccc23)cc1`, the IC50 is 10.9 µM with Plasmodium falciparum [1], 25 µM with Plasmodium falciparum [2], 125 µM with HepG2 and 250 µM in the data set with THP-1. The “Ratio IC50” value in data set [3] was found to be 22.9; in data set [4] it was 11.5. The CC50 in data set [5] is above 250 µM.
With `Cc1nc(-c2ccccc2)c2ccccc2n1`, the half-maximal inhibitory concentration (IC50) with Plasmodium falciparum [1] was 62.4 µM; in the data set on Plasmodium falciparum [2], above 125 µM; with HepG2, above 125 µM; in the data set on THP-1, 125 µM. The entries for the “Ratio IC50” value in data set [3] and in data set [4] were 2 and above 2, respectively. The CC50 in data set [5] was above 500 µM.
In the data set on HepG2, `CCN(CC)CCCC(C)Nc1ccnc2cc(Cl)ccc12` (centres undefined) [CHLOROQUINE] gave an IC50 of 30 µM.
As for `Cc1ccc(-c2nc(C(Cl)(Cl)Cl)nc3ccccc23)s1`, the IC50 came out at 8.7 µM in the data set with Plasmodium falciparum [1], 24 µM in the data set on Plasmodium falciparum [2], 25 µM in the data set with HepG2 and 50 µM with THP-1. The “Ratio IC50” value is listed as 5.7 in data set [3] and 2.9 in data set [4]. Moreover, the CC50 in data set [5] stood at 125 µM.
For the compound `ClC(Cl)(Cl)c1nc(-c2ccc3ccccc3c2)c2ccccc2n1`, the IC50 in the data set on Plasmodium falciparum [1] is 8.1 µM; with Plasmodium falciparum [2], 23.3 µM; in the data set with HepG2, above 125 µM; with THP-1 it was above 500 µM. In addition, the “Ratio IC50” value in data set [3] is given as above 61.7; in data set [4], above 15.4. In addition, the CC50 in data set [5] was above 500 µM.
In the case of `Clc1nc(C(Cl)(Cl)Cl)nc2ccccc12`, the IC50 in the data set on Plasmodium falciparum [1] was 54.5 µM; in the data set with Plasmodium falciparum [2], 73.2 µM; with HepG2, above 125 µM; with THP-1, above 500 µM. The “Ratio IC50” value in data set [3] was above 9.2; in data set [4] it was above 2.3. Besides, the CC50 in data set [5] was above 500 µM.
On to `ClC(Cl)(Cl)c1nc(-c2ccccc2)c2ccccc2n1`, for which the IC50 in the data set with Plasmodium falciparum [1] is 8 µM; in the data set on Plasmodium falciparum [2] it was 20.4 µM; in the data set with HepG2, above 125 µM; in the data set with THP-1 it was 125 µM. For the same compound, the results for the “Ratio IC50” value in data set [3] and in data set [4] were 15.6 and above 15.6, respectively. In addition, the CC50 in data set [5] was above 500 µM.
As to `Clc1ccc(-c2nc(C(Cl)(Cl)Cl)nc3ccccc23)cc1`, the IC50 was 4.7 µM in the data set on Plasmodium falciparum [1], 2.2 µM in the data set on Plasmodium falciparum [2], above 125 µM in the data set on HepG2 and 73.2 µM with THP-1. Moreover, the “Ratio IC50” value in data set [3] is 15.6; in data set [4], above 26.6. Further, the CC50 in data set [5] was above 500 µM.
